The source made the active and inactive calls. No cut-off for these calls is given here.
Experiments:
Substance-P receptor [1] = molecular target: T1, Substance-P receptor (Homo sapiens, UniProt P25103); test: Displacement of [125I]L-703606 from human NK1 expressed in CHO cells; assay type: cell-based
Substance-P receptor [2] = molecular target: T1, Substance-P receptor; test: Displacement of [125I]L-703606 from human NK1 expressed in CHO cells in presence of 50% human serum at 0.1 uM; assay type: cell-based
Meriones unguiculatus [3] = test: Brain penetration in gerbils assessed as inhibition of GR-73632-induced foot tapping at 1 mg/kg, iv; assay type: functional
How it was run: (§1)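 Gerbils receive the test compound by iv injection. Hindlimb thumping (foot tapping) is then elicited by central administration of an NK1 agonist. Inhibition of the thumping is scored as % inhibition at 0 h after 1 mg/kg iv, or at 24 h after 3 mg/kg. Dose titrations at 0 and 24 h give an ID50.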

Substance-P receptor [4] = molecular target: T1, Substance-P receptor; test: Displacement of [125I]L-703606 from human NK1 expressed in CHO cells in presence of 50% human serum; assay type: cell-based
Meriones unguiculatus [5] = test: Brain penetration in gerbils assessed as inhibition of GR-73632-induced foot tapping at 3 mg/kg, iv after 24 hrs; assay type: functional; how it was run: as §1
Meriones unguiculatus [6] = species: Meriones unguiculatus; test: Brain penetration in gerbils assessed as inhibition of GR-73632-induced foot tapping; assay type: functional; conditions: read-out: ID50 (the source's name); how it was run: as §1
Substance-P receptor [7] = molecular target: T1, Substance-P receptor; test: Displacement of [125I]L-703606 from human NK1 expressed in CHO cells at 0.1 uM; assay type: cell-based

T1 sequence (P25103 whole entry): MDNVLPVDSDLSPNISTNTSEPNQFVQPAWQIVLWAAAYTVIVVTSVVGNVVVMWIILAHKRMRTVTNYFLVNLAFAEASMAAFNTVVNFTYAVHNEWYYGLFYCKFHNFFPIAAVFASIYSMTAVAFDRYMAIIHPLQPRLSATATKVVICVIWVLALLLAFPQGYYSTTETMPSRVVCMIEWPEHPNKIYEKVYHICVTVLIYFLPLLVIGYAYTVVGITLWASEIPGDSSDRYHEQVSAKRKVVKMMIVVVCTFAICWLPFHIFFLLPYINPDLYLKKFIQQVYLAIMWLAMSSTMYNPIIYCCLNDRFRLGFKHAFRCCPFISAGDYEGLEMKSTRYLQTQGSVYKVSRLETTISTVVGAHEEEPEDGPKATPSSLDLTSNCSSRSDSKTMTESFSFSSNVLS

Compound | IC50 (Substance-P receptor [1]) | Activity (Substance-P receptor [4]) | other results
C[C@@H](O[C@H]1CN(C(=O)OC(C)(C)C)[C@@H](CO)[C@@H]1c1ccccc1)c1cc(C(F)(F)F)cc(C(F)(F)F)c1 | 630 pM |  | 
C[C@@H](O[C@@H]1[C@@H](c2ccccc2)CN2C(=O)OC[C@H]12)c1cc(C(F)(F)F)cc(C(F)(F)F)c1 | 1500 pM |  | Activity (Substance-P receptor [2]): 31%; Activity (Meriones unguiculatus [3]): inactive
C[C@@H](O[C@H]1CN2C(=O)OC[C@@H]2[C@@H]1c1ccccc1)c1cc(C(F)(F)F)cc(C(F)(F)F)c1 | 270 pM | 37 nM | inhibition in vivo at 1 mg/kg (Meriones unguiculatus [3]): 2.5%
C[C@@H](O[C@H]1CN2C(=O)CC[C@H]2[C@@H]1c1ccc(F)cc1)c1cc(C(F)(F)F)cc(C(F)(F)F)c1 | 60 pM | 2.2 nM | inhibition in vivo at 3 mg/kg (Meriones unguiculatus [5]): 100%; inhibition in vivo at 1 mg/kg (Meriones unguiculatus [3]): 100%; ED50 (Meriones unguiculatus [6]): 0.03 mg/kg
C[C@@H](O[C@H]1CN(C(=O)OC(C)(C)C)[C@@H](CO)[C@@H]1c1ccc(F)cc1)c1cc(C(F)(F)F)cc(C(F)(F)F)c1 | 280 pM |  | inhibition in vivo at 3 mg/kg (Meriones unguiculatus [5]): 0%; inhibition in vivo at 1 mg/kg (Meriones unguiculatus [3]): 16%
C[C@@H](O[C@H]1[C@H](c2ccccc2)CN(C(=O)OC(C)(C)C)[C@H]1CO)c1cc(C(F)(F)F)cc(C(F)(F)F)c1 | 7800 pM |  | 
C[C@@H](O[C@@H]1[C@@H](c2ccccc2)CN2C(=O)OC[C@@H]12)c1cc(C(F)(F)F)cc(C(F)(F)F)c1 | 1300 pM |  | Activity (Substance-P receptor [2]): 25%; Activity (Meriones unguiculatus [3]): inactive
C[C@H](O[C@H]1CN(C(=O)OC(C)(C)C)[C@@H](CO)[C@@H]1c1ccc(F)cc1)c1cc(C(F)(F)F)cc(C(F)(F)F)c1 |  |  | Activity (Substance-P receptor [7]): 92%
C[C@H](O[C@@H]1[C@@H](c2ccc(F)cc2)CN(C(=O)OC(C)(C)C)[C@H]1CO)c1cc(C(F)(F)F)cc(C(F)(F)F)c1 |  |  | Activity (Substance-P receptor [7]): 41%
C[C@@H](O[C@H]1CN2C(=O)N(Cc3ccccc3)C[C@H]2[C@@H]1c1ccc(F)cc1)c1cc(C(F)(F)F)cc(C(F)(F)F)c1 | 2700 pM | inactive | Activity (Meriones unguiculatus [3]): inactive
C[C@@H](O[C@H]1CN2C(=O)N(C)C[C@H]2[C@@H]1c1ccc(F)cc1)c1cc(C(F)(F)F)cc(C(F)(F)F)c1 | 880 pM | 32 nM | Activity (Meriones unguiculatus [3]): inactive
C[C@@H](O[C@@H]1[C@@H](c2ccc(F)cc2)CN2C(=O)OC[C@H]12)c1cc(C(F)(F)F)cc(C(F)(F)F)c1 | 1000 pM | inactive | Activity (Meriones unguiculatus [3]): inactive
C[C@H](O[C@H]1[C@H](c2ccccc2)CN(C(=O)OC(C)(C)C)[C@H]1CO)c1cc(C(F)(F)F)cc(C(F)(F)F)c1 |  |  | Activity (Substance-P receptor [7]): 13%
C[C@@H](O[C@H]1CN2C(=O)OC[C@@H]2[C@@H]1c1ccc(F)cc1)c1cc(C(F)(F)F)cc(C(F)(F)F)c1 | 140 pM | 37 nM | inhibition in vivo at 3 mg/kg (Meriones unguiculatus [5]): 0%; inhibition in vivo at 1 mg/kg (Meriones unguiculatus [3]): 49%
C[C@@H](O[C@H]1[C@H](c2ccc(F)cc2)CN(C(=O)OC(C)(C)C)[C@H]1CO)c1cc(C(F)(F)F)cc(C(F)(F)F)c1 | 4400 pM |  | 
C[C@@H](O[C@@H]1[C@@H](c2ccc(F)cc2)CN2C(=O)OC[C@@H]12)c1cc(C(F)(F)F)cc(C(F)(F)F)c1 | 330 pM | 57 nM | Activity (Meriones unguiculatus [3]): inactive
C[C@@H](O[C@H]1CN2C(=O)NC[C@H]2[C@@H]1c1ccc(F)cc1)c1cc(C(F)(F)F)cc(C(F)(F)F)c1 | 60 pM | 2 nM | inhibition in vivo at 3 mg/kg (Meriones unguiculatus [5]): 8%; inhibition in vivo at 1 mg/kg (Meriones unguiculatus [3]): 100%
C[C@H](O[C@H]1CN(C(=O)OC(C)(C)C)[C@@H](CO)[C@@H]1c1ccccc1)c1cc(C(F)(F)F)cc(C(F)(F)F)c1 |  |  | Activity (Substance-P receptor [7]): 26%
C[C@@H](O[C@@H]1[C@@H](c2ccccc2)CN(C(=O)OC(C)(C)C)[C@H]1CO)c1cc(C(F)(F)F)cc(C(F)(F)F)c1 | 3600 pM |  | 
C[C@@H](O[C@@H]1[C@@H](c2ccc(F)cc2)CN(C(=O)OC(C)(C)C)[C@H]1CO)c1cc(C(F)(F)F)cc(C(F)(F)F)c1 | 1200 pM |  | 
C[C@H](O[C@@H]1[C@@H](c2ccccc2)CN(C(=O)OC(C)(C)C)[C@H]1CO)c1cc(C(F)(F)F)cc(C(F)(F)F)c1 |  |  | Activity (Substance-P receptor [7]): 26%
C[C@H](O[C@H]1[C@H](c2ccc(F)cc2)CN(C(=O)OC(C)(C)C)[C@H]1CO)c1cc(C(F)(F)F)cc(C(F)(F)F)c1 |  |  | Activity (Substance-P receptor [7]): 39%

Source: ChEMBL document CHEMBL1142272, “Fused bicyclic pyrrolizinones as new scaffolds for human NK1 antagonists” (Bioorg Med Chem, 2008)
